Screening results (PubChem)
NPY Y2 blocker: antagonists of human neuropeptide Y receptor Y2; NPY-Y2 expressing cells, antagonist mode; inhibition, % at 2.7 µM; 0.99% of 140,000 active; AID 793; in the data active = inhibition above about 17%;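 note: 0% = vehicle with agonist challenge and 100% = reference antagonist with challenge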
NPY Y1 blocker: blocks the human neuropeptide Y Y1 receptor. 1% of 200,000 active. AID 1040. P25929. inhibition, % at 3.6 µM. HEK293-CNG Y1 cells, membrane potential fluorescence; NPY at EC95, then isoproterenol;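 active = inhibition above the campaign mean inhibition of all tested compounds plus 3 SD, cut at about 20% in these data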;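 note: 0% = DMSO wells given NPY plus isoproterenol and 100% = isoproterenol alone without NPY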
Target sequence (P25929 whole entry, looked up): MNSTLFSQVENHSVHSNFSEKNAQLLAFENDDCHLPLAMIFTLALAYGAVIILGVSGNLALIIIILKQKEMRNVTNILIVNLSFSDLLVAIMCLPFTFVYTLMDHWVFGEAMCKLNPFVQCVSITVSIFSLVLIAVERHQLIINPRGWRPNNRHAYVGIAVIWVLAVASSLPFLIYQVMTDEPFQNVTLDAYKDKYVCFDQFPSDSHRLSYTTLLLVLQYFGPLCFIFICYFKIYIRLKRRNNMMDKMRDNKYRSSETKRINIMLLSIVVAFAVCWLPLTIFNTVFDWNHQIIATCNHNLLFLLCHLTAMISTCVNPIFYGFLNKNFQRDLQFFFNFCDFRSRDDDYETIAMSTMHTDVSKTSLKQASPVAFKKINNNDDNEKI
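Benchmarks – high control isoproterenol alone, low control NPY with isoproterenol · Material – HEK293 Y1/CNG channel cell line · Times – dye 3 h, compound 60 min room temperature, stimulation 45 min · Probe or stimulus – NPY (25 nM), isoproterenol (1 µM), Ro 20-1724 (25 µM) · Evaluation – % inhibition of NPY effect · Signal – fluorescence, membrane potential probe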
S1P4 antag: human S1P4 receptor antagonism; inhibition, % at 4.98 µM; O95977; 0.26% of 220,000 active; S1P4-expressing cells, antagonist mode, reporter read-out; in the data active = inhibition above about 29%;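 note: 0% = wells stimulated with agonist and 100% = vehicle wells without agonist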
S1P4 agonist: agonists of human S1P4 receptor; 0.35% of 220,000 active; S1P4-expressing cell line, agonist reporter assay; activation, % at 4.98 µM; in the data active = activation above about 11%;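 note: 0% = DMSO vehicle and 100% = reference agonist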
NPY-Y1 PAM-ag: potentiators or agonists of human neuropeptide Y receptor Y1; P25929; NPY-Y1 expressing cells, potentiator/agonist activation; activation, % at 3.6 µM; 0.37% of 220,000 active; AID 1304; in the data active = activation above about 33%, passing the limit was not always enough;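 note: cells stimulated with NPY at EC10 then isoproterenol at EC100; 0% = low agonist plus stimulus and 100% = saturating agonist plus stimulus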
NPY2 pot ag: human NPY-Y2 potentiation or agonism, primary screen. P49146. cells expressing NPY-Y2, potentiator/agonist read-out. activation, % at 3.6 µM. 0.45% of 220,000 active. AID 1359; in the data active = activation above about 27%;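 note: cells stimulated with NPY near EC25 plus isoproterenol at EC100; 0% = vehicle plus submaximal agonist and 100% = vehicle plus saturating agonist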
NPY-Y1 antag ct: counter-screen for NPY-Y2 antagonists: human NPY-Y1 antagonism; shares compounds with NPY Y2 blocker; cell-based NPY-Y1 antagonism counterscreen; inhibition, % at 3.6 µM; 19% of 710 active; in the data active = inhibition above about 20%;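 note: cells challenged with NPY then isoproterenol with cAMP sensed through a CNG channel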
NPY-Y2 ant conf: human NPY-Y2 antagonism, confirmation. HEK293 NPY-Y2 CNG channel, membrane potential fluorescence. shares compounds with NPY Y2 blocker. 32% of 710 active. inhibition, % at 2.8 µM. AID 1257;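 active = mean inhibition of triplicate wells above the hit cutoff set in the primary screen, cut at about 17% in these data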;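 note: 0% = DMSO with NPY challenge and 100% = BIIE0246 high control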
* = called active by the depositor; x = not tested or not shown. A selection: hits, their analogues and other compounds. The true share with any hit is near 2.4%.

SMILES | NPY Y2 blocker | NPY Y1 blocker | S1P4 antag | S1P4 agonist | NPY-Y1 PAM-ag | NPY2 pot ag | NPY-Y1 antag ct | NPY-Y2 ant conf
Cc1ccc(/C=C/C(=O)N2CCc3ccccc3C2)cc1 | 24* | 17 | -5 | 2 | -11 | -20 | 12 | 13
Nn1c(Cc2cccc3ccccc23)nnc1SCc1ccc(Cl)c(Cl)c1 | 4 | 2 | -2 | 0 | -4 | 8 | x | x
COC(=O)C1C(O)=C(C=Nc2cccc3ccccc23)C(=O)CC1(C)C (configuration not stated) | x | x | 10 | 2 | 8 | 5 | x | x
Brc1cccc(-c2nnc(-c3ccccc3)o2)c1 | 18* | 20 | -2 | 0 | -28 | -3 | 14 | 13
N=c1c2c(ncn1Cc1ccco1)Oc1c(ccc3ccccc13)C2c1ccccc1 (configuration not stated) | 19* | 14 | -13 | 1 | -63 | -7 | 14 | 12
CCCCOc1ccc(C(=O)NC)cc1 | 0 | 2 | 10 | 1 | 5 | 12 | x | x
COc1ccccc1OCc1nc(C#N)c(N2CC(C)CC(C)C2)o1 (configuration not stated) | 18* | 15 | -11 | 0 | -37 | -3 | 10 | 6
CC1(C)CC(=O)C2=C(C1)NC1=C(C(=O)c3ccccc31)C2c1ccc(Cl)cc1 (configuration not stated) | -6 | -3 | -18 | 0 | 23 | 10 | x | x
C/C(CCC(=O)OC[C@H]1O[C@H](C#Cc2ccccc2)C=C[C@@H]1Oc1ccc(C)cc1)=N\O[C@@H](C)CN1CCCCc2nc(C)c(C)cc21 | 22* | 4 | 0 | 1 | -15 | -17 | 9 | 9
CC(C)Nc1nnc(Sc2ccc(Cl)cc2[N+](=O)[O-])s1 | 21* | 8 | -24 | 0 | -10 | -3 | 0 | 10
COc1cccc(Nc2nc(NCC3CCCO3)c3ccccc3n2)c1 (configuration not stated) | 24* | 15 | 17 | -3 | -20 | -5 | 21* | 14
COc1ccc(C(=O)NNC(=S)NC(=O)c2cc(-c3ccccc3)nc3ccccc23)cc1 | 0 | 5 | -4 | 1 | 14 | -12 | x | x
COc1ccc2sc(N3C(=O)CC(Cc4cccc(C)c4)C3=O)nc2c1 (configuration not stated) | 27* | 11 | -16 | 2 | -25 | -27 | 12 | 9
O=C(N/N=C/c1c(O)n(Cc2ccccc2)c(=O)c2ccccc12)c1cccnc1 | x | -4 | -3 | -1 | -7 | -3 | x | x
CC(=O)Nc1ccc(/C=N/Nc2nc3ccccc3[nH]2)cc1 | 4 | 6 | -7 | 1 | -14 | 3 | x | x
Cc1ccc(S(=O)(=O)NC2c3cccc4cccc(c34)C2Sc2nncn2C)cc1 (configuration not stated) | 21* | 4 | -23 | 2 | 7 | 1 | 1 | -1
C/C=C/Cn1c(SCc2ccc(C)cc2)nc2c1c(=O)[nH]c(=O)n2C | 26* | 8 | -8 | 3 | -8 | -16 | 22* | 42*
COc1ccccc1C(=O)NCCCN1CCCC1=O | 1 | -6 | -11 | -3 | -5 | 5 | x | x
CN(C)C(CNC(=O)c1ccc2nc[nH]c2c1)c1ccccc1 (configuration not stated) | x | -2 | -8 | 1 | 18 | 3 | x | x
O=c1nc2s/c(=C\c3ccc(-c4ccccc4[N+](=O)[O-])o3)c(=O)n2nc1-c1ccccc1 | 2 | 9 | -32 | 2 | -29 | 7 | x | x
Cc1ccc(SCC(=O)NC(=O)Nc2ccc3c(c2)OCCO3)cc1C | 19* | 1 | -10 | 1 | -28 | 1 | 8 | 14
CCn1c(SCC(=O)c2ccc(Cl)cc2)nnc1-c1ccoc1C | 7 | 4 | 0 | 0 | -19 | -16 | x | x
O=C(Nc1cccc(N=Cc2cc(Br)cc(Br)c2O)c1)c1ccco1 | 17* | -1 | -5 | 1 | -14 | -8 | 17 | 25*
COc1ccccc1OCc1nc(C#N)c(N2CCCC2)o1 | x | 5 | -14 | -2 | -11 | 5 | x | x
c1ccc(Cn2c3ccccc3c3nnc(SCCN4CCCCC4)nc32)cc1 | x | x | -13 | 0 | -31 | -14 | x | x
SMILES | NPY Y2 blocker | NPY Y1 blocker | S1P4 antag | S1P4 agonist | NPY-Y1 PAM-ag | NPY2 pot ag | NPY-Y1 antag ct | NPY-Y2 ant conf
CC(C)COc1ccc(C(=O)OC2CC(C)(C)OCC2CN(C)C)cc1 (configuration not stated) | 24* | 16 | -5 | -1 | -34 | -32 | 16 | 30*
Nn1c(Cc2cccc3ccccc23)nnc1SCc1c(Cl)cccc1Cl | 20* | 2 | -10 | -1 | -29 | -23 | 17 | 41*
CC(=O)N1CCN(CC(=O)Nc2ccccc2Sc2ccccc2)CC1 | 2 | -2 | -17 | 0 | 10 | -5 | x | x
C=CCn1c(SC2CCOC2=O)nc2scc(C3CC3)c2c1=O (configuration not stated) | 45* | 12 | -20 | 0 | -5 | -22 | 30* | 81*
COc1ccc(-c2cc(C(F)(F)F)nc(NCc3ccco3)n2)cc1OC | 18* | 9 | -11 | 0 | -3 | -17 | 15 | 13
O=[N+]([O-])c1cccc(/C(=N/N=C/c2ccccc2Br)C23CN4CN(CN(C4)C2)C3)c1 | -1 | -2 | -3 | -2 | 11 | -16 | x | x
CCOC(=O)c1sc(N(Cc2ccccc2)C(=O)CSc2ncn[nH]2)nc1C | 4 | 3 | -6 | -1 | -11 | -16 | x | x
COc1ccc(C(=O)Nc2cccc(OC(=O)c3ccc(C)c(C)c3)c2)cc1 | 17* | 11 | -3 | 0 | -24 | -15 | 23* | 23*
O=C(CSc1nnc(Cc2cccs2)n1-c1ccc(Cl)cc1)NCc1ccc2c(c1)OCO2 | -1 | -1 | -3 | 0 | 7 | 3 | x | x
COc1ccc(/C=N/NC(=O)c2cccc(OC(F)(F)C(F)F)c2)cc1O | 17* | -1 | 3 | 0 | -25 | -12 | 3 | 2
CC1=CC(C)(C)N(S(=O)(=O)c2ccc(F)cc2)c2ccc(C)cc21 | 19* | 16 | 4 | 2 | -15 | -33 | 15 | 7
O=C(c1ccco1)N(CCCN1CCOCC1)c1nc(-c2ccc(F)cc2)cs1 | 19* | 9 | -26 | -1 | -30 | -16 | 16 | 13
Nc1c(C(=O)NCc2ccc3c(c2)OCO3)c2nc3ccccc3nc2n1CCCN1CCOCC1 | 19* | 12 | 2 | 8 | -10 | -5 | 17 | 7
CCCCn1c(SCC(=O)N2CCN(c3ccccc3)CC2)nc2ccsc2c1=O | 20* | 6 | 3 | 0 | -5 | -4 | 25* | 14
CC(C)NC(=O)CSc1nncn1-c1ccccc1 | 18* | 1 | -9 | 2 | 5 | 3 | 0 | 1
CCS(=O)(=O)c1ccc2c(c1)N(S(C)(=O)=O)CC(C(=O)NCc1ccccc1OC)O2 (configuration not stated) | 2 | 0 | -13 | 3 | 3 | -9 | x | x
c1ccc(-c2nc(-n3ccnc3)nc(-n3ccnc3)n2)cc1 | -2 | -4 | -17 | 0 | 22 | 21 | x | x
